Screening results deposited in PubChem BioAssay by several laboratories.
Pf gamet viab – inhibitors of late stage P. falciparum gametocyte viability; hit rate 0.065% among 150,000; P. falciparum stage V gametocytes, ATP luminescence, 24 h; inhibition, % at 10.9 µM;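 active = inhibition above the mean plus 3 SD of compounds within the control limits, set per campaign, cut at about 38% in these data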;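 also: 0% = DMSO wells and 100% = medium only without gametocytes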
Wee1 degr inh – inhibitors of human Wee1 degradation; P30291; HeLa Luc-Wee1K328M stability, luciferase luminescence; 100% = proteasome inhibitor MG132 effect; reporter increase, % at 5 µM; hit rate 1.2% among 220,000;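 active = activation above the mean of all tested compounds plus 3 SD, set per screening run, cut at about 8.8% in these data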;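 also: cells exposed to compound for 20 h before luminescence read; 0% = DMSO alone and 100% = MG132 at 30 µM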
Hsp70 activator – Hsp70 transcriptional activation, primary screen; HeLa Hsp70 promoter luciferase reporter, luminescence; scaled: vehicle 0, proteasome-inhibitor control 100%; activation, % at 10 µM; hit rate 0.04% among 200,000; AID 1203;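 active = activation above the mean across all tested compounds plus 3 SD, cutoff set per campaign, cut at about 5.5% in these data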;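 also: 100% = MG132 at 30 µM as the positive control and 0% = DMSO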
MDM2 E3 inh – Mdm2 E3 ligase (human) inhibition; Q00987; cell-based MDM2 ubiquitination luciferase reporter, 2 h; 0 = plate control, 100 = twice control, blank-subtracted; signal enhancement, % at 5 µM; hit rate 0.11% among 210,000; AID 1230;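 active = signal enhancement of 30% or more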;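 also: luminescence tracks abundance of the self-degrading MDM2-luciferase fusion protein; higher signal means inhibition of MDM2 E3 ligase activity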
Target sequence (Q00987 whole entry, looked up, the tested form may be a part): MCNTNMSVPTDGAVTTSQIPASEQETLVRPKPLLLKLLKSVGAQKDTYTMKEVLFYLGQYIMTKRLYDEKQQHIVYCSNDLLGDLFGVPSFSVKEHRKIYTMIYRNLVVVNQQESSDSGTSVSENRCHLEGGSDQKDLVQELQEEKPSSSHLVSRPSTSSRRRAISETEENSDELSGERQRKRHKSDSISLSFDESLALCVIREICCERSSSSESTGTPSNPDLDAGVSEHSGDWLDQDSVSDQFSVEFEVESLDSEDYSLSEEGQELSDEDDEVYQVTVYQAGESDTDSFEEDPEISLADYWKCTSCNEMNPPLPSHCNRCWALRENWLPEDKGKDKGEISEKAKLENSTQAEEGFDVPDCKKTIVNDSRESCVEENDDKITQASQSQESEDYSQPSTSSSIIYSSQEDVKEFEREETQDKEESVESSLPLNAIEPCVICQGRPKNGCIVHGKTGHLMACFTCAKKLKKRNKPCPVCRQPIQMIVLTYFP
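test system = mammalian cells stably expressing self-ubiquitinating, self-degrading MDM2 E3–luciferase fusion | quantity = 2000 cells/well | incubation = cell settling 4 h, compound treatment 2 h, both 37 °C | signal = luminescence with SteadyLite reagent, 15 min at room temperature | evaluation = % enhancement relative to plate controls after blank subtraction | benchmarks = plate controls and plate blanks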
Wee1 stab conf – confirmation of human Wee1 degradation inhibitors. shares compounds with Wee1 degr inh. activation, % at 5 µM. hit rate 4% among 1,100. HeLa Luc-Wee1K328M degradation, luminescence; vehicle 0%, proteasome-blocked wells 100%; in the data active = activation above about 8.9%
* hit, by the source's call. Only some compounds are listed: those with a hit (about 1.3% of all), similar ones and a draw of the others.

Results for O=C(NCc1ccccc1)C12CN(Cc3ccccc3)CC1C(c1cccc([N+](=O)[O-])c1)=NO2 (centres undefined) ?
Wee1 degr inh: -1; Hsp70 activator: 0; MDM2 E3 inh: 1

How did CCc1[nH]nc2c1C1(CCN(C(=O)OCc3ccccc3)CC1)C(C#N)=C(N)O2 do in these assays?
Wee1 degr inh: 16*; Hsp70 activator: 0; MDM2 E3 inh: -18; Wee1 stab conf: 2

What do the screens show for `COc1ccccc1-c1ccc(=O)n(CC(=O)NC2CCc3ccccc32)n1` (centres undefined)?
Wee1 degr inh: -1; Hsp70 activator: 0; MDM2 E3 inh: 2

Results for Nc1c(C(=O)O)sc2nc(-c3ccccc3)cc(-c3ccccc3)c12 ?
Pf gamet viab: 8; Wee1 degr inh: 11*; MDM2 E3 inh: -14; Wee1 stab conf: 1

What do the screens show for `O=c1cc(Nc2ccc3c(c2)OCCO3)[nH]c(=O)n1C1CCCCC1`?
Wee1 degr inh: 11*; Hsp70 activator: 0; Wee1 stab conf: 11*

Results for O=C(Oc1ccc(N(Cc2cccs2)C2=NS(=O)(=O)c3ccccc32)cc1)c1ccccc1F ?
Pf gamet viab: 9; Wee1 degr inh: -2; Hsp70 activator: 0; MDM2 E3 inh: -7

What do the screens show for `COc1ccc2[nH]c(CN3CCN(CC(C)C)C(CCO)C3)c(C)c2c1` (centres undefined)?
Pf gamet viab: 0; Wee1 degr inh: -2; Hsp70 activator: 0; MDM2 E3 inh: -16

How did O=C(NCCCN1CCOCC1)C(=O)N/N=C/c1c(Cl)cccc1Cl do in these assays?
Pf gamet viab: 11; Wee1 degr inh: 16*; Hsp70 activator: 0; MDM2 E3 inh: -12; Wee1 stab conf: 3

How did Cc1csc2sc(-c3ccnc(SCC(=O)NCc4ccccc4)n3)c(C)c12 do in these assays?
Pf gamet viab: 10; Wee1 degr inh: 14*; MDM2 E3 inh: -8; Wee1 stab conf: 22*

How did S=C(NCCN1CCOCC1)Nc1cccc(Cl)c1 do in these assays?
Pf gamet viab: 6; Wee1 degr inh: 15*; Hsp70 activator: 0; MDM2 E3 inh: -6; Wee1 stab conf: -1

How did CCCCN(C(=O)c1ccc2c(c1)OCO2)c1ccccc1 do in these assays?
Pf gamet viab: 1; Wee1 degr inh: 14*; Hsp70 activator: 0; MDM2 E3 inh: -11; Wee1 stab conf: 0

What do the screens show for `CC(C(=O)c1c[nH]c(C(=O)N=CN(C)C)c1)c1ncc(C(F)(F)F)cc1Cl` (centres undefined)?
Pf gamet viab: -16; Wee1 degr inh: 14*; Hsp70 activator: 5; MDM2 E3 inh: 16; Wee1 stab conf: 2

How did CCOc1ccccc1N1CCN(C(=O)c2ccncc2)CC1 do in these assays?
Wee1 degr inh: 0; Hsp70 activator: 0; MDM2 E3 inh: 8

What do the screens show for `CCN(CC)c1ccc(C(=O)O)cc1`?
Wee1 degr inh: 7; Hsp70 activator: 0; MDM2 E3 inh: -19

What do the screens show for `CCN1C(=O)[C@H]2[C@@H](c3ccc(-c4ccc(Cl)c(Cl)c4)c(OC)c3)N3CCCC[C@@]3(C(=O)OC)[C@H]2C1=O`?
Pf gamet viab: -31

What do the screens show for `CN(C)c1ccc(P(=O)(OC2CCCCC2)C(O)c2cccnc2)cc1` (centres undefined)?
Pf gamet viab: -7; Wee1 degr inh: 12*; Hsp70 activator: 0; MDM2 E3 inh: -15; Wee1 stab conf: 4

How did CCCCc1c(C)nc(Nc2ccc(OC)cc2)[nH]c1=O do in these assays?
Pf gamet viab: 6; Wee1 degr inh: 18*; Hsp70 activator: 0; MDM2 E3 inh: 0; Wee1 stab conf: -1

What do the screens show for `CCOC(=O)C1CCN(C(=O)c2oc3ccc(S(=O)(=O)N4CC(C)CC(C)C4)cc3c2C)CC1` (centres undefined)?
Pf gamet viab: 16; Wee1 degr inh: 11*; Hsp70 activator: 0; MDM2 E3 inh: -9; Wee1 stab conf: -2

Results for O=C(/C=C/c1ccccc1[N+](=O)[O-])c1ccccc1Br ?
Pf gamet viab: -14; Wee1 degr inh: -2; Hsp70 activator: 0; MDM2 E3 inh: 0

Results for COc1cccc(OC(=O)c2cc3ccccc3oc2=O)c1 ?
Pf gamet viab: -2; Wee1 degr inh: 15*; Hsp70 activator: 0; MDM2 E3 inh: -11; Wee1 stab conf: 1

What do the screens show for `COC(=O)C(Cc1ccccc1)OS(N)(=O)=O` (centres undefined)?
Pf gamet viab: 27

How did COCC(C)NC(=O)c1cc2cccc([N+](=O)[O-])c2[nH]1 (centres undefined) do in these assays?
Pf gamet viab: 0; Wee1 degr inh: 1; MDM2 E3 inh: -2

What do the screens show for `CC(=O)c1ccc(NC(=O)CSc2nnc(Cn3cnc4ccccc43)o2)cc1`?
Pf gamet viab: 16; Wee1 degr inh: 16*; Hsp70 activator: 0; MDM2 E3 inh: 4; Wee1 stab conf: 2

How did NS(=O)(=O)c1ccc(CCNS(=O)(=O)c2ccccc2)cc1 do in these assays?
Pf gamet viab: 7; Wee1 degr inh: -2; Hsp70 activator: 0; MDM2 E3 inh: -4

What do the screens show for `O=C(/C=C/c1ccco1)NC(=S)Nc1cc(-c2nc3ccccc3s2)ccc1Cl`?
Pf gamet viab: 9; Wee1 degr inh: 2; Hsp70 activator: 0; MDM2 E3 inh: -7

How did Cc1[nH]c(C)c2c(=O)n(Cc3ccccc3Cl)ncc12 do in these assays?
Pf gamet viab: 1

How did CCCc1cc(=O)n2[nH]c(-c3ccc(C)cc3)cc2n1 do in these assays?
Pf gamet viab: -4; Wee1 degr inh: 13*; Hsp70 activator: 0; MDM2 E3 inh: -22; Wee1 stab conf: 5

Results for C=CCSc1ncc(CO)n1Cc1ccccc1 ?
Pf gamet viab: 9; Wee1 degr inh: -1; Hsp70 activator: 0; MDM2 E3 inh: -3

What do the screens show for `O=C(CN1CCC(n2nnc3cc(C(F)(F)F)ccc32)CC1)Nc1ccc2c(c1)OCCO2`?
Wee1 degr inh: 15*; Hsp70 activator: 0; MDM2 E3 inh: -27; Wee1 stab conf: 2

What do the screens show for `CCCn1ncc(CN2CCN(Cc3ccc(C)o3)C(CCO)C2)c1C` (centres undefined)?
Pf gamet viab: 21; Wee1 degr inh: 11*; MDM2 E3 inh: -41; Wee1 stab conf: 2

What do the screens show for `CC(C(=O)NC1CCCC1)N(C(=O)c1ccc(-c2ccccc2)[nH]1)c1ccccc1F` (centres undefined)?
Pf gamet viab: 17; Wee1 degr inh: 0; Hsp70 activator: 0; MDM2 E3 inh: -14

What do the screens show for `CC1(C)Nc2ccccc2C(=O)N1NS(=O)(=O)c1ccccc1`?
Pf gamet viab: -26; Wee1 degr inh: 11*; Hsp70 activator: 0; MDM2 E3 inh: -4; Wee1 stab conf: 5

Results for O=S(=O)(Nc1ccccc1O)c1ccc(Cl)nc1 ?
Pf gamet viab: 10; Wee1 degr inh: 3; MDM2 E3 inh: -12

What do the screens show for `Cc1ccc(C2=NCN(c3ccc(C(=O)O)cc3)C(=S)N2)cc1`?
Wee1 degr inh: -1; Hsp70 activator: 0; MDM2 E3 inh: -10

Results for COc1cccc(N2CCN(c3ncnc4c3[nH]c3ccc(F)cc34)CC2C)c1 (centres undefined) ?
Wee1 degr inh: -2; Hsp70 activator: 0; MDM2 E3 inh: -15

Results for O=c1c(Cc2c(F)cccc2Cl)c(O)ccn1CC1CCCO1 (centres undefined) ?
Pf gamet viab: -4; Wee1 degr inh: 12*; Hsp70 activator: 0; MDM2 E3 inh: -7; Wee1 stab conf: -2

How did O=c1cc(N2CCCCC2)c(-c2ccccc2)nn1Cc1c(Cl)cccc1Cl do in these assays?
Pf gamet viab: -2; Wee1 degr inh: 0; Hsp70 activator: 0; MDM2 E3 inh: -4

What do the screens show for `O=C1CSC(c2cccc([N+](=O)[O-])c2)N1c1ccc(O)cc1` (centres undefined)?
Pf gamet viab: -11; Wee1 degr inh: -2; Hsp70 activator: 0; MDM2 E3 inh: -4
